Measurements from different studies.
Each line is one published result; the experiments were not run side by side.
Cell line: MDA-MB-468
Effect on: cell growth or viability

SMILES	test	conditions	IC50
O=S(=O)(NN=Cc1cn(CCN2CCOCC2)c2ccccc12)c1cccc2ncccc12	MTT	48 h	32.2 µM
CC(=O)Nc1nc(C)c(-c2csc(Nc3ccccc3)n2)s1	MTT	48 h	12.1 µM
Oc1ccc(/C=C/c2cc(O)cc3c2C(c2cc(O)cc(O)c2)C(c2ccc(O)c(O)c2)O3)cc1 (centres unmarked)	MTT		18 µM
O=S(=O)(NN=Cc1cn(CCN2CCOCC2)c2ccccc12)c1ccc(Cl)cc1	MTT	48 h	8.2 µM
N=C(N)c1ccc(-c2ccc(-c3ccccc3)o2)cc1	MTT		0.66 µM
CCN1CCN(Cc2ccc(Nc3ncc(F)c(-c4cc(F)c5nc(C)n(C(C)C)c5c4)n3)nc2)CC1	CCK-8		0.711 µM
Cc1cc(NS(=O)(=O)c2ccc(NC(=O)COc3ccc(C(C)(C)c4ccccc4)cc3)cc2)nc(C)n1	MTT	72 h	34.9 µM
O=S(=O)(Cc1ccccc1)NN=Cc1cn(CCN2CCOCC2)c2ccccc12	MTT	48 h	50.6 µM
O=C(CSc1nc2ccc(N=Cc3ccc(Sc4nnnn4-c4ccccc4)o3)cc2s1)N1CCOCC1	MTT	72 h	20.4 µM
COc1cc2cc(OC)c3cc4c(cc3c2c(OC)c1OC)OCO4	MTT		21 µM
CC(C)(C)c1ccc(S(=O)(=O)NN=Cc2cn(CCN3CCOCC3)c3ccccc23)cc1	MTT	48 h	29.6 µM
O=C(/C=C/c1ccccc1)c1ccccc1	resazurin	72 h	> 50 µM
CN(N=O)c1ccc(C=Cc2ccnc3ccccc23)cc1	MTT		3.5 µM
O=S(=O)(NN=Cc1cn(CCN2CCOCC2)c2ccccc12)c1ccccc1	MTT	48 h	47 µM
COc1cc(/C=C2\SC(=O)NC2=O)ccc1OCc1ccc(Cl)cc1Cl	MTT	48 h	32.5 µM
Nc1ccc2cc3[nH]c4cc(N)ccc4c3nc2c1	MTT		0.11 µM
COc1ccc(Br)cc1/C=C/C(=O)c1ccc(NC(C)=O)cc1	MTT	48 h	2.4 µM
CN(C)c1ccc(/C=C/c2ccnc3ccc4ccccc4c23)cc1	MTT		0.12 µM
COc1ccc(/C=C/C(=O)c2cc(Br)ccc(=O)c2O)cc1	MTT	72 h	6.6 µM
Cc1ccc(S(=O)(=O)NN=Cc2cn(CCN3CCOCC3)c3ccccc23)cc1	MTT	48 h	40.8 µM
